Tests used:
Format in all cases: functional
CAKI-1 [1] = experiment: Growth inhibition of human Caki1 cells assessed tumor cell growth at 10^-5 M; parameters: scale not given: the % may be the effect or the level left
In short: (§1)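 NCI 60-human-tumor-cell-line panel screen. Each compound was tested at a single concentration of 10^-5 M, and percent growth of tumor cells was recorded for each cell line. Growth inhibition was expressed from these percent-growth values.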

LOX IMVI = experiment: Growth inhibition of human LOXIMVI cells assessed tumor cell growth at 10^-5 M; parameters: scale not given: the % may be the effect or the level left; in short: as §1
EKVX = experiment: Growth inhibition of human EKVX cells
NCI-H460 [2] = experiment: Growth inhibition of human NCI-H460 cells
NCI-H23 = experiment: Growth inhibition of human NCI-H23 cells assessed tumor cell growth at 10^-5 M; parameters: scale not given: the % may be the effect or the level left; in short: as §1
NCI-H322M = experiment: Growth inhibition of human NCI-H322M cells
DU-145 = experiment: Growth inhibition of human DU145 cells assessed tumor cell growth at 10^-5 M; parameters: scale not given: the % may be the effect or the level left; in short: as §1
NCI-H460 [3] = experiment: Growth inhibition of human NCI-H460 cells assessed tumor cell growth at 10^-5 M; parameters: scale not given: the % may be the effect or the level left; in short: as §1
COLO 205 = experiment: Growth inhibition of human COLO205 cells
UACC-257 = experiment: Growth inhibition of human UACC257 cells
SF-295 [4] = experiment: Growth inhibition of human SF295 cells assessed tumor cell growth at 10^-5 M; parameters: scale not given: the % may be the effect or the level left; in short: as §1
SR = experiment: Growth inhibition of human SR cells assessed tumor cell growth at 10^-5 M; parameters: scale not given: the % may be the effect or the level left
In short: (§2)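 Single-dose screen at 10^-5 M across the 60 human tumor cell line panel, run to NCI standards. The value is the percent growth of each cell line in the presence of compound. Compounds active at this dose moved on to five-concentration testing (10^-4 to 10^-8 M).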

786-0 = experiment: Growth inhibition of human 786-0 cells assessed tumor cell growth at 10^-5 M; parameters: scale not given: the % may be the effect or the level left; in short: as §1
RXF 393 [5] = experiment: Growth inhibition of human RXF393 cells
K562 = experiment: Growth inhibition of human K562 cells assessed tumor cell growth at 10^-5 M; parameters: scale not given: the % may be the effect or the level left; in short: as §1
SN12C [6] = experiment: Growth inhibition of human SN12C cells
SK-MEL-2 = experiment: Growth inhibition of human SK-MEL-2 cells assessed tumor cell growth at 10^-5 M; parameters: scale not given: the % may be the effect or the level left; in short: as §1
SF-295 [7] = experiment: Growth inhibition of human SF295 cells
HOP-62 = experiment: Growth inhibition of human HOP62 cells
TK-10 = experiment: Growth inhibition of human TK10 cells
OVCAR-4 = experiment: Growth inhibition of human OVCAR4 cells
MDA-MB-435 = experiment: Growth inhibition of human MDA-MB-435 cells assessed tumor cell growth at 10^-5 M; parameters: scale not given: the % may be the effect or the level left; in short: as §1
MDA-MB-231 [8] = experiment: Growth inhibition of human MDA-MB-231 cells assessed tumor cell growth at 10^-5 M; parameters: scale not given: the % may be the effect or the level left; in short: as §1
MDA-MB-468 = experiment: Growth inhibition of human MDA-MB-468 cells
HCT-15 = experiment: Growth inhibition of human HCT15 cells
SK-MEL-28 = experiment: Growth inhibition of human SK-MEL-28 cells assessed tumor cell growth at 10^-5 M; parameters: scale not given: the % may be the effect or the level left; in short: as §1
HCC 2998 [9] = experiment: Growth inhibition of human HCC2998 cells
CAKI-1 [10] = experiment: Growth inhibition of human Caki1 cells
OVCAR-3 = experiment: Growth inhibition of human OVCAR3 cells
NCI/ADR-RES [11] = experiment: Growth inhibition of human NCI/ADR-RES cells
[12] = Growth inhibition of human RPMI8266 cells
SNB-19 [13] = experiment: Growth inhibition of human SNB19 cells
Malme-3M = experiment: Growth inhibition of human MALME-3M cells assessed tumor cell growth at 10^-5 M; parameters: scale not given: the % may be the effect or the level left; in short: as §1
SF-539 = experiment: Growth inhibition of human SF539 cells
HCT-116 = experiment: Growth inhibition of human HCT116 cells assessed tumor cell growth at 10^-5 M; parameters: scale not given: the % may be the effect or the level left; in short: as §1
OVCAR-8 = experiment: Growth inhibition of human OVCAR8 cells
SNB-19 [14] = experiment: Growth inhibition of human SNB19 cells assessed tumor cell growth at 10^-5 M; parameters: scale not given: the % may be the effect or the level left; in short: as §2
SNB-75 = experiment: Growth inhibition of human SNB75 cells
KM12 = experiment: Growth inhibition of human KM12 cells
IGROV-1 [15] = experiment: Growth inhibition of human IGROV1 cells
In short: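 Follow-up panel testing at five concentrations (10^-4, 10^-5, 10^-6, 10^-7 and 10^-8 M) across the 60 human tumor cell lines. GI50 was obtained for each line from the concentration-response data, with the panel average GI50 also reported.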

MDA-MB-231 [16] = experiment: Growth inhibition of human MDA-MB-231 cells
[17] = Growth inhibition of human Hs 578T cells
MOLT-4 = experiment: Growth inhibition of human MOLT4 cells assessed tumor cell growth at 10^-5 M; parameters: scale not given: the % may be the effect or the level left; in short: as §1
SN12C [18] = experiment: Growth inhibition of human SN12C cells assessed tumor cell growth at 10^-5 M; parameters: scale not given: the % may be the effect or the level left; in short: as §1
IGROV-1 [19] = experiment: Growth inhibition of human IGROV1 cells assessed tumor cell growth at 10^-5 M; parameters: scale not given: the % may be the effect or the level left; in short: as §1
UO-31 = experiment: Growth inhibition of human UO31 cells assessed tumor cell growth at 10^-5 M; parameters: scale not given: the % may be the effect or the level left; in short: as §2
M14 = experiment: Growth inhibition of human M14 cells assessed tumor cell growth at 10^-5 M; parameters: scale not given: the % may be the effect or the level left; in short: as §1
HCC 2998 [20] = experiment: Growth inhibition of human HCC2998 cells assessed tumor cell growth at 10^-5 M; parameters: scale not given: the % may be the effect or the level left; in short: as §1
SK-MEL-5 = experiment: Growth inhibition of human SK-MEL-5 cells
NCI/ADR-RES [21] = experiment: Growth inhibition of human NCI/ADR-RES cells assessed tumor cell growth at 10^-5 M; parameters: scale not given: the % may be the effect or the level left; in short: as §1
RXF 393 [22] = experiment: Growth inhibition of human RXF393 cells assessed tumor cell growth at 10^-5 M; parameters: scale not given: the % may be the effect or the level left; in short: as §1
SW-620 = experiment: Growth inhibition of human SW620 cells
NCI-H522 = experiment: Growth inhibition of human NCI-H522 cells
[23] = read-out: LC50 (the source's name)

Compound: CC1=NN(c2cccc(Cl)c2)C(=O)/C1=C\C=C\c1ccccc1
- Activity (CAKI-1 [1]): 52.22%
- Activity (LOX IMVI): -87.87%
- GI50 (EKVX): 3 µM
- CC50 (EKVX; [23]): > 100 µM
- GI50 (NCI-H460 [2]): 1.6 µM
- CC50 (NCI-H460 [2]; [23]): 6.4 µM
- Activity (NCI-H23): 26.27%
- GI50 (NCI-H322M): 28.1 µM
- CC50 (NCI-H322M; [23]): > 100 µM
- Activity (DU-145): 112.48%
- Activity (NCI-H460 [3]): 100.76%
- GI50 (COLO 205): 2.3 µM
- LC50 (COLO 205): > 100 µM
- GI50 (UACC-257): 2.1 µM
- CC50 (UACC-257; [23]): > 100 µM
- Activity (SF-295 [4]): 101.1%
- Activity (SR): 10.62%
- Activity (786-0): 35.48%
- GI50 (RXF 393 [5]): 2.1 µM
- CC50 (RXF 393 [5]; [23]): 7.2 µM
- Activity (K562): 76.92%
- GI50 (SN12C [6]): 2.4 µM
- CC50 (SN12C [6]; [23]): > 100 µM
- Activity (SK-MEL-2): 74.62%
- GI50 (SF-295 [7]): 3.1 µM
- CC50 (SF-295 [7]; [23]): > 100 µM
- GI50 (HOP-62): 3.1 µM
- CC50 (HOP-62; [23]): 57.5 µM
- GI50 (TK-10): 3.1 µM
- CC50 (TK-10; [23]): > 100 µM
- GI50 (OVCAR-4): 3.3 µM
- CC50 (OVCAR-4; [23]): > 100 µM
- Activity (MDA-MB-435): 13.63%
- Activity (MDA-MB-231 [8]): 13.67%
- GI50 (MDA-MB-468): 1.6 µM
- CC50 (MDA-MB-468; [23]): 39.8 µM
- GI50 (HCT-15): 2.2 µM
- CC50 (HCT-15; [23]): > 100 µM
- Activity (SK-MEL-28): -76.48%
- GI50 (HCC 2998 [9]): 1.9 µM
- CC50 (HCC 2998 [9]; [23]): 6.3 µM
- GI50 (CAKI-1 [10]): 1.9 µM
- CC50 (CAKI-1 [10]; [23]): > 100 µM
- GI50 (OVCAR-3): 2.1 µM
- CC50 (OVCAR-3; [23]): 8.9 µM
- GI50 (NCI/ADR-RES [11]): 3.3 µM
- CC50 (NCI/ADR-RES [11]; [23]): > 100 µM
- GI50 [12]: 2.8 µM
- CC50 [12, 23]: > 100 µM
- GI50 (SNB-19 [13]): 5.6 µM
- CC50 (SNB-19 [13]; [23]): > 100 µM
- Activity (Malme-3M): 115.91%
- GI50 (SF-539): 2.5 µM
- CC50 (SF-539; [23]): > 100 µM
- Activity (HCT-116): -89.22%
- GI50 (OVCAR-8): 2.6 µM
- CC50 (OVCAR-8; [23]): > 100 µM
- Activity (SNB-19 [14]): 37.51%
- GI50 (SNB-75): 7 µM
- CC50 (SNB-75; [23]): > 100 µM
- GI50 (KM12): 1.6 µM
- CC50 (KM12; [23]): 5.8 µM
- GI50 (IGROV-1 [15]): 1.6 µM
- CC50 (IGROV-1 [15]; [23]): 16.5 µM
- GI50 (MDA-MB-231 [16]): 2.2 µM
- CC50 (MDA-MB-231 [16]; [23]): > 100 µM
- GI50 [17]: 1.6 µM
- CC50 [17, 23]: > 100 µM
- Activity (MOLT-4): 28.39%
- Activity (SN12C [18]): 0.41%
- Activity (IGROV-1 [19]): 45.54%
- Activity (UO-31): 69.7%
- Activity (M14): 14.42%
- Activity (HCC 2998 [20]): 30.87%
- GI50 (SK-MEL-5): 2.2 µM
- CC50 (SK-MEL-5; [23]): 20.8 µM
- Activity (NCI/ADR-RES [21]): -17.49%
- Activity (RXF 393 [22]): -87.73%
- GI50 (SW-620): 1.7 µM
- CC50 (SW-620; [23]): 6.7 µM
- GI50 (NCI-H522): 2.6 µM
- LC50 (concentration killing 50% of cells) (NCI-H522): > 100 µM
